{"source": "paper PMC11399684", "about": "(Saudi Pharmaceutical Journal : SPJ, 2024)", "key": {"[1]": {"test": "Tissue distribution study", "assay_type": "in vivo, male Wistar rats", "conditions": "for AUCtol / AUMC / Cl: after MPG2ER 10 mg/kg i.p.; for Cmax / MRT / Tmax / half-life: male, Wistar, rat, ip, 10 mg/kg", "outline": "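Male Wistar rats (200 ± 50 g), fasted, were dosed intraperitoneally with the formulation at 10 mg/kg drug equivalent in 5 % v/v DMSO, with 4 rats per time point. At 0.5, 1, 2, 4, 6, 12, 24, 48, 72 and 96 h, rats were killed by cervical dislocation. Excised tissues were homogenised, protein-precipitated in a single step and assayed for drug by HPLC.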"}, "[2]": {"test": "Plasma pharmacokinetic study", "assay_type": "in vivo, male Wistar rats", "conditions": "drug delivered by MPG2 (MPG2ER), intraperitoneal", "outline": "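Male Wistar rats (200 ± 50 g), fasted, got a single intraperitoneal dose of the dendrimer formulation at 10 mg/kg drug equivalent in 5 % v/v DMSO, with 4 rats per time point. Retro-orbital blood (0.5 ml) was drawn at 0.5–96 h and centrifuged for 10 min at 12000 rpm, 4 °C. Plasma underwent single-step protein precipitation and HPLC at 254 nm. Parameters came from non-compartmental analysis.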"}}}
{"molecule": "O=C1Nc2ccc(Cl)cc2[C@@](C#CC2CC2)(C(F)(F)F)O1", "note": "[EFV, efavirenz]", "values": [{"measurement": "AUCtol", "setting": "[1]; Brain", "value": "124±1.660 (μg/mL)*hr"}, {"measurement": "AUMC", "setting": "[1]; Brain", "value": "3245±73.69 (μg/mL)*hr"}, {"measurement": "Cl", "setting": "[1]; Brain", "value": "0.08064±0.001 (μg/kg)/((μg/mL)/hr"}, {"measurement": "AUCtol", "setting": "[1]; Heart", "value": "132.1±1.150 (μg/mL)*hr"}, {"measurement": "AUMC", "setting": "[1]; Heart", "value": "4027 ±87.53 (μg/mL)*hr"}, {"measurement": "Cl", "setting": "[1]; Heart", "value": "0.07601±0.003 (μg/kg)/((μg/mL)/hr"}, {"measurement": "AUCtol", "setting": "[1]; Kidney", "value": "121.2±0.164 (μg/mL)*hr"}, {"measurement": "AUMC", "setting": "[1]; Kidney", "value": "3190±6.976 (μg/mL)*hr"}, {"measurement": "Cl", "setting": "[1]; Kidney", "value": "0.08248±0.001 (μg/kg)/((μg/mL)/hr"}, {"measurement": "AUCtol", "setting": "[1]; Liver", "value": "97.88±1.146 (μg/mL)*hr"}, {"measurement": "AUMC", "setting": "[1]; Liver", "value": "2959±32.860 (μg/mL)*hr"}, {"measurement": "Cl", "setting": "[1]; Liver", "value": "0.1075±0.008 (μg/kg)/((μg/mL)/hr"}, {"measurement": "AUCtol", "setting": "[1]; Lymph Node", "value": "96.33±0.190 (μg/mL)*hr"}, {"measurement": "AUMC", "setting": "[1]; Lymph Node", "value": "3143±75.49 (μg/mL)*hr"}, {"measurement": "Cl", "setting": "[1]; Lymph Node", "value": "0.1038±0.002 (μg/kg)/((μg/mL)/hr"}, {"measurement": "AUCtol", "setting": "[1]; Spleen", "value": "88±2.205 (μg/mL)*hr"}, {"measurement": "AUMC", "setting": "[1]; Spleen", "value": "2799±81.109 (μg/mL)*hr"}, {"measurement": "Cl", "setting": "[1]; Spleen", "value": "0.1156±0.002 (μg/kg)/((μg/mL)/hr"}, {"measurement": "Cmax", "setting": "[1]; brain", "value": "6653 ± 35", "unit": "ng/mL"}, {"measurement": "MRT", "setting": "[1]; brain", "value": "26.2 ± 0.284", "unit": "h"}, {"measurement": "Tmax", "setting": "[1]; brain", "value": 6, "unit": "h"}, {"measurement": "half-life", "setting": "[1]; brain", "value": "13.53 ± 0.088", "unit": "h"}, {"measurement": "Cmax", "setting": "[1]; heart", "value": "4674 ± 25", "unit": "ng/mL"}, {"measurement": "MRT", "setting": "[1]; heart", "value": "30.3 ± 1.28", "unit": "h"}, {"measurement": "Tmax", "setting": "[1]; heart", "value": 6, "unit": "h"}, {"measurement": "half-life", "setting": "[1]; heart", "value": "19.3 ± 0.598", "unit": "h"}, {"measurement": "Cmax", "setting": "[1]; kidney", "value": "5342 ± 20", "unit": "ng/mL"}, {"measurement": "MRT", "setting": "[1]; kidney", "value": "27.3 ± 1.02", "unit": "h"}, {"measurement": "Tmax", "setting": "[1]; kidney", "value": 6, "unit": "h"}, {"measurement": "half-life", "setting": "[1]; kidney", "value": "17.52 ± 0.0127", "unit": "h"}, {"measurement": "Cmax", "setting": "[1]; liver", "value": "5980 ± 83", "unit": "ng/mL"}, {"measurement": "MRT", "setting": "[1]; liver", "value": "30.7 ± 0.384", "unit": "h"}, {"measurement": "Tmax", "setting": "[1]; liver", "value": 6, "unit": "h"}, {"measurement": "half-life", "setting": "[1]; liver", "value": "16.9 ± 1.09", "unit": "h"}, {"measurement": "Cmax", "setting": "[1]; lymph node", "value": "3440 ± 48", "unit": "ng/mL"}, {"measurement": "MRT", "setting": "[1]; lymph node", "value": "32.63 ± 0.113", "unit": "h"}, {"measurement": "Tmax", "setting": "[1]; lymph node", "value": 6, "unit": "h"}, {"measurement": "half-life", "setting": "[1]; lymph node", "value": "21 ± 0.054", "unit": "h"}, {"measurement": "Cmax", "setting": "[1]; spleen", "value": "4580 ± 69", "unit": "ng/mL"}, {"measurement": "MRT", "setting": "[1]; spleen", "value": "32.1 ± 1.65", "unit": "h"}, {"measurement": "Tmax", "setting": "[1]; spleen", "value": 6, "unit": "h"}, {"measurement": "half-life", "setting": "[1]; spleen", "value": "21.9 ± 0.25", "unit": "h"}, {"measurement": "Duration of sustained release in plasma", "setting": "[2]", "value": "up to 96 hrs"}]}
{"molecule": "CC(C)c1nc(CN(C)C(=O)N[C@H](C(=O)N[C@@H](Cc2ccccc2)C[C@H](O)[C@H](Cc2ccccc2)NC(=O)OCc2cncs2)C(C)C)cs1", "note": "[RTV, ritonavir]", "values": [{"measurement": "AUCtol", "setting": "[1]; Brain", "value": "9.25±2.074 (μg/mL)*hr"}, {"measurement": "AUMC", "setting": "[1]; Brain", "value": "97.42± 68.213 (μg/mL)*hr"}, {"measurement": "Cl", "setting": "[1]; Brain", "value": "0.270± 0.008 (μg/kg)/((μg/mL)/hr"}, {"measurement": "AUCtol", "setting": "[1]; Heart", "value": "18.34±1.190 (μg/mL)*hr"}, {"measurement": "AUMC", "setting": "[1]; Heart", "value": "285.923± 47.303 (μg/mL)*hr"}, {"measurement": "Cl", "setting": "[1]; Heart", "value": "0.136± 0.032 (μg/kg)/((μg/mL)/hr"}, {"measurement": "AUCtol", "setting": "[1]; Kidney", "value": "29.27±1.620 (μg/mL)*hr"}, {"measurement": "AUMC", "setting": "[1]; Kidney", "value": "641.30± 73.625 (μg/mL)*hr"}, {"measurement": "Cl", "setting": "[1]; Kidney", "value": "0.087± 0.036 (μg/kg)/((μg/mL)/hr"}, {"measurement": "AUCtol", "setting": "[1]; Liver", "value": "14.51±2.024 (μg/mL)*hr"}, {"measurement": "AUMC", "setting": "[1]; Liver", "value": "240.78± 26.201 (μg/mL)*hr"}, {"measurement": "Cl", "setting": "[1]; Liver", "value": "0.172± 0.012 (μg/kg)/((μg/mL)/hr"}, {"measurement": "AUCtol", "setting": "[1]; Lymph Node", "value": "25.07±1.305 (μg/mL)*hr"}, {"measurement": "AUMC", "setting": "[1]; Lymph Node", "value": "421.67± 81.067 (μg/mL)*hr"}, {"measurement": "Cl", "setting": "[1]; Lymph Node", "value": "0.085± 0.007 (μg/kg)/((μg/mL)/hr"}, {"measurement": "AUCtol", "setting": "[1]; Spleen", "value": "25.82±0.934 (μg/mL)*hr"}, {"measurement": "AUMC", "setting": "[1]; Spleen", "value": "464.21± 27.094 (μg/mL)*hr"}, {"measurement": "Cl", "setting": "[1]; Spleen", "value": "0.091± 0.043 (μg/kg)/((μg/mL)/hr"}, {"measurement": "Cmax", "setting": "[1]; brain", "value": "790 ± 32", "unit": "ng/mL"}, {"measurement": "MRT", "setting": "[1]; brain", "value": "10.5 ± 1", "unit": "h"}, {"measurement": "Tmax", "setting": "[1]; brain", "value": 4, "unit": "h"}, {"measurement": "half-life", "setting": "[1]; brain", "value": "6.67 ± 0.792", "unit": "h"}, {"measurement": "Cmax", "setting": "[1]; heart", "value": "2400 ± 15", "unit": "ng/mL"}, {"measurement": "MRT", "setting": "[1]; heart", "value": "15.6 ± 1.93", "unit": "h"}, {"measurement": "Tmax", "setting": "[1]; heart", "value": 4, "unit": "h"}, {"measurement": "half-life", "setting": "[1]; heart", "value": "13.4 ± 0.45", "unit": "h"}, {"measurement": "Cmax", "setting": "[1]; kidney", "value": "2490 ± 55", "unit": "ng/mL"}, {"measurement": "MRT", "setting": "[1]; kidney", "value": "21.9 ± 0.761", "unit": "h"}, {"measurement": "Tmax", "setting": "[1]; kidney", "value": 4, "unit": "h"}, {"measurement": "half-life", "setting": "[1]; kidney", "value": "14.7 ± 0.652", "unit": "h"}, {"measurement": "Cmax", "setting": "[1]; liver", "value": "2890 ± 21", "unit": "ng/mL"}, {"measurement": "MRT", "setting": "[1]; liver", "value": "16.6 ± 0.272", "unit": "h"}, {"measurement": "Tmax", "setting": "[1]; liver", "value": 4, "unit": "h"}, {"measurement": "half-life", "setting": "[1]; liver", "value": "10.9 ± 0.325", "unit": "h"}, {"measurement": "Cmax", "setting": "[1]; lymph node", "value": "2030 ± 42", "unit": "ng/mL"}, {"measurement": "MRT", "setting": "[1]; lymph node", "value": "16.3 ± 0.937", "unit": "h"}, {"measurement": "Tmax", "setting": "[1]; lymph node", "value": 4, "unit": "h"}, {"measurement": "half-life", "setting": "[1]; lymph node", "value": "12.9 ± 1.09", "unit": "h"}, {"measurement": "Cmax", "setting": "[1]; spleen", "value": "2130 ± 24", "unit": "ng/mL"}, {"measurement": "MRT", "setting": "[1]; spleen", "value": "18 ± 1", "unit": "h"}, {"measurement": "Tmax", "setting": "[1]; spleen", "value": 4, "unit": "h"}, {"measurement": "half-life", "setting": "[1]; spleen", "value": "13 ± 1.02", "unit": "h"}, {"measurement": "Duration of sustained release in plasma", "setting": "[2]", "value": "≤ 72", "unit": "h"}]}
